From PubChem
In the library only some 1% were active in any assay of this set; here they are far more common.
VIM-2 inh = inhibitors of Pseudomonas aeruginosa VIM-2 metallo-beta-lactamase; purified VIM-2, nitrocefin hydrolysis, epi-absorbance fluorescence; inhibition, % at 5.6 µM; 290,000 tested, 0.89% active; AID 1527;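 active = inhibition above the mean of all tested compounds plus 3 SD, cutoff set per screening run, cut at about 7.5% in these data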;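 note: red hydrolysis product quenches plate fluorescence so inhibitors raise well fluorescence; 0% = enzyme with DMSO and 100% = DMSO without enzyme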
RAD54 inh = RAD54 (human) branch migration inhibition | Q92698 | RAD54 Holliday junction branch migration, FAM/BHQ fluorescence | inhibition, % at 10.4 µM | 360,000 tested, 0.14% active | AID 602329;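 active = mean normalized replicate activity at least 40 and at least half of replicates scoring 40 or more; inconclusive = only one of the two criteria met; inactive = mean below 40 and under half of replicates reaching 40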;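 note: 0% = median of neutral control wells and 100% = median of positive control wells; inhibitors cause a drop in the FAM fluorescence signal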
Target sequence (Q92698 whole entry, looked up): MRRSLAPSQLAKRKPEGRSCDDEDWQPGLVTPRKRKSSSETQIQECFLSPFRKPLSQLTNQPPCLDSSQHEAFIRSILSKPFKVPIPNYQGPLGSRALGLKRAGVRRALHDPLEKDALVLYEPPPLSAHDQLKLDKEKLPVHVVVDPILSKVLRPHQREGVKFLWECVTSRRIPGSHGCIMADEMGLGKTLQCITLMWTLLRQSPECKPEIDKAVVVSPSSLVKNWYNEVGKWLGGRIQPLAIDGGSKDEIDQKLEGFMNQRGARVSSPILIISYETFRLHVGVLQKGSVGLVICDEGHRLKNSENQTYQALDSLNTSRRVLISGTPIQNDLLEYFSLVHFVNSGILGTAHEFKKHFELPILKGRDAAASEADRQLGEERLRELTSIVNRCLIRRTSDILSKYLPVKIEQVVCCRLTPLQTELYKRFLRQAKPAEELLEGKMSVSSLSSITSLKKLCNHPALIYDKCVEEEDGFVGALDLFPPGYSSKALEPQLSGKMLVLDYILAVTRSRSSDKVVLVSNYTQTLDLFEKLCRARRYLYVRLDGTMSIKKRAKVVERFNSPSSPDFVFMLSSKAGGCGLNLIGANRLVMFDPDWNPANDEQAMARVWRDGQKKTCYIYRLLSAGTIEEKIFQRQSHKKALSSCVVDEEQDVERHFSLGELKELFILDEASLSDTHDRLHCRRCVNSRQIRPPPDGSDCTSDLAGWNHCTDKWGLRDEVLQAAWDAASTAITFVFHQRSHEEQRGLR
PvdQ inh = P. aeruginosa PvdQ acylase inhibition; purified PvdQ acylase, fluorescence plate reader; AID 488965; 340,000 tested, 0.063% active; inhibition, % at 10 µM; in the data active = inhibition above about 30%, passing the limit was not always enough; inconclusive = no clear call, values can overlap the other calls;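 note: 0% = vehicle neutral wells and 100% = reference inhibitor wells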
IMP-1 inh-1 = blocks Pseudomonas aeruginosa IMP-1 metallo-beta-lactamase; purified IMP-1, nitrocefin hydrolysis, epi-absorbance fluorescence; 290,000 tested, 0.45% active; inhibition, % at 5.6 µM;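 active = inhibition above the mean plus 3 SD of all compounds in the same screening run, cut at about 4.5% in these data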;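 note: 0% = IMP-1 with DMSO and 100% = DMSO wells lacking enzyme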
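System: purified IMP-1 / Input: IMP-1 dispensed at 0.2 nM / Medium: 50 mM HEPES pH 7.1, 50 µM ZnSO4, 0.05% Brij 35 / Timing: 15 min enzyme–compound preincubation, then 25 min nitrocefin reaction, 25 °C / Technique: plate fluorescence quenching by hydrolysis product, ex 480/em 530 nm / Repeats: singlicate testing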
FID counter = fluorescent intercalator displacement, NS3 helicase counter-screen; DNA fluorescent intercalator displacement, fluorescence; inhibition, % at 7.9 µM; 290,000 tested, 0.17% active; AID 1845; in the data active = inhibition above about 37%;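 note: 0% = vehicle and 100% = reference compound; higher means more ethidium bromide displaced from hairpin DNA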
IMP-1 inh-2 = IMP-1 inhibition, counter-screen for VIM-2 inhibitors. shares compounds with VIM-2 inh. purified IMP-1, nitrocefin hydrolysis, epi-absorbance fluorescence. inhibition, % at 5.6 µM. 1,300 tested, under 10 active. AID 1856; call rule not given here;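 note: 0% = enzyme with vehicle and 100% = vehicle without enzyme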
VIM-2 FRET ctr = inhibits VIM-2 in FRET assay to exclude epi-absorbance artifacts. 1,300 tested, 23% active. shares compounds with VIM-2 inh. inhibition, % at 5.6 µM. purified VIM-2, CCF2 FRET substrate hydrolysis;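 active = inhibition above the mean of all tested compounds plus 3 SD, cut at about 19% in these data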;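 note: 0% = VIM-2 plus DMSO and 100% = no enzyme wells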
TEM-1 counter = blocks E. coli TEM-1 beta-lactamase in VIM-2 selectivity screen; Purified TEM-1, nitrocefin hydrolysis, epi-absorbance fluorescence; shares compounds with VIM-2 inh; inhibition, % at 5.6 µM; 1,300 tested, 3% active;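 active = inhibition above that campaign's mean inhibition plus 3 SD, cut at about 0.46% in these data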;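 note: 0% = TEM-1 with DMSO and 100% = TEM-1 with 100 µM potassium clavulanate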
VIM-2 confirm 2 = confirmation of P. aeruginosa VIM-2 metallo-beta-lactamase inhibitors | purified VIM-2, nitrocefin hydrolysis, epi-absorbance | shares compounds with VIM-2 inh | inhibition, % at 5.6 µM | AID 2187 | 1,300 tested, 96% active;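 active = inhibition of the VIM-2 beta-lactamase enzyme above about 11% from the earlier first-round screen, limit read from the data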;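 note: 0% = VIM-2 with DMSO and 100% = buffer wells without enzyme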
* = called active by the depositor; ? = inconclusive; nt = no result given.

SMILES	VIM-2 inh	RAD54 inh	PvdQ inh	IMP-1 inh-1	FID counter	IMP-1 inh-2	VIM-2 FRET ctr	TEM-1 counter	VIM-2 confirm 2
COc1ccccc1Nc1nc(-c2sc(NC(=O)C(C)(C)C)nc2C)cs1	-2	2	1	-3	-4	nt	nt	nt	nt
CN(C)CCCSc1nc(-c2ccccc2)nc2c1CCC2	35*	2	-23	1	6	-2	3	-7	57*
CCOC(=O)c1ccccc1N/C=C1\CCCCC1=O	14*	nt	1	-3	-8	-2	24*	-4	27*
CC(COc1cccc2ccccc12)CN1CCN(C)CC1 (stereo not given)	22*	-2	-6	-2	8	-2	2	-6	48*
COc1ccc(Oc2nc(-c3ccccn3)ncc2OC)cc1	16*	nt	7	-5	-16	-4	-24	-5	25*
O=c1oc2c3c4c(cc2c2c1CCC2)OCCN4CCC3	14*	32	-20	-2	10	-3	-34	-10	37*
O=C(O)c1cccc(NC(=S)N/N=C/c2ccccc2OCc2cccc(Br)c2)c1	74*	nt	-7	-4	-21	-3	65*	-9	40*
COc1cccc(/C=C2/Sc3ccc(C(=O)NCCCN4CCCC4)cc3NC2=O)c1	16*	?	-12	0	25	-2	43*	-5	28*
Cc1noc(C)c1NC(=O)N(C)C[C@@H]1Oc2ccc(NS(=O)(=O)c3cn(C)cn3)cc2C(=O)N([C@H](C)CO)C[C@H]1C	nt	-4	nt	nt	nt	nt	nt	nt	nt
CCCc1[nH]nc2c1C1(CCN(C(=O)OCc3ccccc3)CC1)C(C#N)=C(N)O2	18*	nt	-26	-2	-17	-2	22*	0.5*	6
O=C(CN1CCOCC1)N1CCCCN2[C@H](CO)[C@H](c3ccc(C#Cc4ccccc4F)cc3)[C@H]2C1	nt	2	nt	nt	nt	nt	nt	nt	nt
C=CCn1c(=N)c(C(=O)NCCCOC)cc2c(=O)n3cccc(C)c3nc21	25*	45	-45	0	7	-4	-88	-8	29*
COc1ccc(CCC(=O)Nc2nnc(C(C)(C)C)s2)cc1	0	-7	-18	-1	-15	nt	nt	nt	nt
CN1CCN(C(=O)C2CCC(=O)N(Cc3cccc(C(F)(F)F)c3)C2)CC1 (stereo not given)	0	-2	-11	-2	-3	nt	nt	nt	nt
COC(=O)c1c(-c2ccncc2)csc1NC(=O)c1ccoc1C	50*	3	-1	-1	-12	-3	-5	-5	74*
CCN(CC)CCNC(=O)c1cn(CC)c2cc(N3CCN(C)CC3)c(F)cc2c1=O	12*	27	8	1	38*	-2	0	-3	27*
CCCC(=O)Nc1nnc(SCC(=O)NCc2cccs2)s1	20*	0	14	-5	-9	-2	44*	-3	33*
C[C@H](CO)N1C[C@H](C)[C@H](CN(C)Cc2ccccn2)Oc2ncc(-c3ccc(F)cc3)cc2C1=O	nt	-1	nt	nt	nt	nt	nt	nt	nt
Cc1nc(N)sc1C(=O)Nc1ccccc1	-3	-14	11	-3	3	nt	nt	nt	nt
Cc1nc2ccccc2c2oc(C(=O)N3CCc4ccccc4C3)cc12	4	-4	17	-4	-32	nt	nt	nt	nt
CCCCn1c(-c2nn(C)c(C)c2Cl)n[nH]c1=S	36*	5	-5	-3	-14	-3	66*	-8	46*
CCN1CCN(c2cc(C)c3cc(NC(=S)N4CCN(c5ccccc5)CC4)ccc3n2)CC1	-3	8	-3	-2	21	nt	nt	nt	nt
C[C@@H]1CN([C@H](C)CO)C(=O)c2cccc(NC(=O)c3nc4ccccc4s3)c2O[C@@H]1CN(C)S(=O)(=O)c1ccc(F)cc1	nt	-9	nt	nt	nt	nt	nt	nt	nt
CCCNC(=O)[C@H]1[C@H](CO)[C@H]2Cn3c(ccc(C4=CCCCC4)c3=O)[C@@H]1N2CC	nt	-6	nt	nt	nt	nt	nt	nt	nt
O=C(CSc1nnc(NC(=O)c2cc(Br)ccc2Cl)s1)NCC1CCCO1 (stereo not given)	25*	0	-9	-3	-29	-3	48*	-5	33*
SMILES	VIM-2 inh	RAD54 inh	PvdQ inh	IMP-1 inh-1	FID counter	IMP-1 inh-2	VIM-2 FRET ctr	TEM-1 counter	VIM-2 confirm 2
Cc1noc(C)c1NC(=O)Nc1cccc2c1O[C@@H](CN(C)C(=O)Nc1ccccc1)[C@@H](C)CN([C@@H](C)CO)C2=O	nt	-3	nt	nt	nt	nt	nt	nt	nt
COc1cccc(/C=N/Nc2nn3cnnc3c3ccccc23)c1	12*	-15	3	-4	-10	nt	nt	nt	nt
OCCCc1n[nH]c(=S)n1-c1ccccc1	23*	nt	-5	-2	6	-3	38*	-7	27*
O=c1c2ccccc2nc2c3ccccc3c(NCCN3CCOCC3)nn12	18*	nt	nt	-1	23	-4	1	-6	28*
COc1ccc(C#Cc2ccc3c(c2)c(=O)c2ccccc2n3C)cc1	15*	5	0	4	2	-2	3	-4	14*
COc1ccc2noc3c2c1C(=O)c1ccccc1-3	nt	-116	-3	nt	nt	nt	nt	nt	nt
CC(=C/c1ccccc1)/C=N/n1c(-c2ccncc2)n[nH]c1=S	16*	nt	-2	1	-33	-4	48*	-9	28*
C[C@@H]1CCCCO[C@@H](CN(C)C(=O)Nc2cccc3ccccc23)[C@H](C)CN([C@H](C)CO)C(=O)c2cc(N(C)C)ccc2O1	nt	-5	nt	nt	nt	nt	nt	nt	nt
CCOC(=O)c1ccc2ncc(C(=O)OCC)c(NCCCN3CCOCC3)c2c1	26*	34	-7	-4	19	-3	0	-6	53*
O=C(NC1CCCC1)[C@@H]1[C@@H](CO)[C@@H]2Cn3c(ccc(-c4ccccc4)c3=O)[C@H]1N2CCc1ccccc1	nt	1	nt	nt	nt	nt	nt	nt	nt
CCN1CCN(c2c(/C=C3\SC(=S)N(Cc4ccco4)C3=O)c(C)c(C#N)c(=O)n2C)CC1	1	nt	-5	6.4*	-10	nt	nt	nt	nt
Cc1ccc(-n2nc3c(=O)n(CC(=O)NCc4ccccn4)nc(C)c3c2C)cc1	-2	1	-9	-3	-28	nt	nt	nt	nt
Cc1cc(C)c(NC(=O)COC(=O)c2cccc3c2C(=O)c2ccccc2C3=O)c(C)c1	-3	nt	-11	-3	-3	nt	nt	nt	nt
O=C(Nc1ccccc1)C(=O)Nc1cccnc1	-1	10	-10	-2	-2	nt	nt	nt	nt
COc1ccc2c(c1)oc(=O)c1cc(OC)ccc12	-1	-2	-9	-1	-1	nt	nt	nt	nt
Cc1noc(C)c1S(=O)(=O)Nc1ccc2c(c1)C(=O)N([C@H](C)CO)C[C@@H](C)[C@H](CN(C)S(=O)(=O)c1ccccc1)O2	nt	-4	nt	nt	nt	nt	nt	nt	nt
O=C(OCC(=O)N1CCN(C(=O)c2ccco2)CC1)c1cc(-c2ccc(Cl)c(Cl)c2Cl)nc2ccccc12	-4	nt	-12	-4	-3	nt	nt	nt	nt
